Drawing on ChEMBL document CHEMBL3124926, “Identification of highly efficacious glucocorticoid receptor agonists with a potential for reduced clinical bone side effects” (J Med Chem, 2014), this text covers IC50 and Emax for ten compounds.

Where only a bound is given, the exact number is not on record here.

Assay [1] has as its target T1, Glucocorticoid receptor (Homo sapiens, UniProt P04150).
T1 sequence (P04150 whole entry): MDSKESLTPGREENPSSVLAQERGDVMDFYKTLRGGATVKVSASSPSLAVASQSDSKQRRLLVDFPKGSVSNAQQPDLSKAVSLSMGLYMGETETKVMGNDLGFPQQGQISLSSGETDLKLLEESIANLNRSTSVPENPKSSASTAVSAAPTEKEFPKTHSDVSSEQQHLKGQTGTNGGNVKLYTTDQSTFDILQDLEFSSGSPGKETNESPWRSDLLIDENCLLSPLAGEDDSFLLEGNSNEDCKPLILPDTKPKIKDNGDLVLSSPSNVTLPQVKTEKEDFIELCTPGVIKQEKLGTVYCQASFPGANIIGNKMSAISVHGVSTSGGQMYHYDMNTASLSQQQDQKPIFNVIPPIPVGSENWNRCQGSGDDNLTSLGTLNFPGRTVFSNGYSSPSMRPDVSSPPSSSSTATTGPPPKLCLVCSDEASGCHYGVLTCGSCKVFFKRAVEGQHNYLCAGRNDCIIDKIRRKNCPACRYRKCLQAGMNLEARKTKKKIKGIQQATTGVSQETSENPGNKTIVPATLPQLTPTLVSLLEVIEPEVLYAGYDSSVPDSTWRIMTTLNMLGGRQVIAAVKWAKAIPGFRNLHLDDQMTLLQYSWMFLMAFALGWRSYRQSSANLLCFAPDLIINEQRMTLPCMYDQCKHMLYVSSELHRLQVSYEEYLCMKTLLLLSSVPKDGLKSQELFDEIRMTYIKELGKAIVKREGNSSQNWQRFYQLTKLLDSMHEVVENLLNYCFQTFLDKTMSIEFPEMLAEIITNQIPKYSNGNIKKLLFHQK
Briefly: Competitive binding affinity to glucocorticoid receptor (unknown origin) expressed in baculovirus-infected cell system after 1 hr by fluorescence polarization assay in presence of tetramethylrhodamine-labeled dexamethasone. A digest of the protocol: (§1)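 Lysates of baculovirus-infected insect cells co-expressing receptor with HSP-70, HSP-90 and p23 (GR diluted 300-fold, MR 17-fold). Probe 5 nM tetramethylrhodamine-dexamethasone in TES/KCl/molybdate/EDTA/CHAPS/glycerol/DTT buffer, pH 7.4, 1% DMSO. 1 h at room temperature in the dark; fluorescence polarization read (ex 550/em 580 nm). Background set with 2 μM dexamethasone. IC50 from duplicate 11-point curves, four-parameter fit, mean of at least two determinations.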

Assay [2] deals with T2, Glucocorticoid receptor (Homo sapiens) (UniProt P04150).
T2 sequence (whole entry): T1 sequence (P04150 whole entry)
As to the kind of experiment: Agonist activity at glucocorticoid receptor in human […] cells assessed as suppression of vitamin D-induced osteocalcin production at 2 uM after 48 hrs by Gla-type osteocalcin ELISA relative to dexomethasone. Type of assay: cell-based. A digest of the protocol: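 MG-63 human osteosarcoma cells plated at 20000/well in DMEM/F-12 with 1% charcoal-filtered FBS and 10 μg/mL vitamin C. Medium refreshed next day, then vitamin D (10 nM final) added with compound (2 × 10−6 to 10−10 M), duplicates. Incubated 48 h at 37 °C; supernatant osteocalcin measured by Gla-type ELISA. Vitamin D-only wells = 100%. Max efficacy at 2 μM is relative to dexamethasone (100%).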

Assay [3] has as its target T2, Glucocorticoid receptor (Homo sapiens). As to the kind of experiment: Agonist activity at glucocorticoid receptor in human HeLa cells transfected with luciferase gene linked to MMTV promoter assessed as induction of luciferase transactivation activity at 2 uM after 6 hrs by luminescence assay. Format: cell-based. The essentials:
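HeLa cells stably carrying an MMTV-luciferase construct, plated the day before at 25000/well in DMEM with 3% FBS. Medium replaced, then compound added (0.2% DMSO final); 1 μM dexamethasone wells = 100% induction, vehicle = background. Incubated 6 h at 37 °C, 5% CO2. Luminescence read after lysis; activation expressed as % of positive control. Top concentration 2 μM.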

The target is the same in assay [4]. As to the kind of experiment: Transrepression activity at glucocorticoid receptor in human fibroblasts assessed as inhibition of IL-1-induced IL-6 production at 2 uM after 18 to 24 hrs relative to dexomethasone. The essentials: (§2)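 Human foreskin fibroblasts grown in Iscove's medium with 10% charcoal/dextran-treated FBS, plated at 20000/well two days before. Medium replaced, then compound (0.4% DMSO final) and recombinant human IL-1 (1 ng/mL final) added. 18–24 h at 37 °C; IL-6 in medium quantified by electrochemiluminescence, DELFIA or ELISA. IC50 by four-parameter fit of duplicate 11-point curves. Efficacy relative to dexamethasone (100%); top concentration 2 μM.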

In assay [5] the target is T1, Glucocorticoid receptor. As to the kind of experiment: Transrepression activity at glucocorticoid receptor in human fibroblasts assessed as inhibition of IL-1-induced IL-6 production after 18 to 24 hrs. The essentials: as §2
Assay [6] deals with T3, Mineralocorticoid receptor (Homo sapiens, UniProt P08235).
T3 sequence (P08235 whole entry): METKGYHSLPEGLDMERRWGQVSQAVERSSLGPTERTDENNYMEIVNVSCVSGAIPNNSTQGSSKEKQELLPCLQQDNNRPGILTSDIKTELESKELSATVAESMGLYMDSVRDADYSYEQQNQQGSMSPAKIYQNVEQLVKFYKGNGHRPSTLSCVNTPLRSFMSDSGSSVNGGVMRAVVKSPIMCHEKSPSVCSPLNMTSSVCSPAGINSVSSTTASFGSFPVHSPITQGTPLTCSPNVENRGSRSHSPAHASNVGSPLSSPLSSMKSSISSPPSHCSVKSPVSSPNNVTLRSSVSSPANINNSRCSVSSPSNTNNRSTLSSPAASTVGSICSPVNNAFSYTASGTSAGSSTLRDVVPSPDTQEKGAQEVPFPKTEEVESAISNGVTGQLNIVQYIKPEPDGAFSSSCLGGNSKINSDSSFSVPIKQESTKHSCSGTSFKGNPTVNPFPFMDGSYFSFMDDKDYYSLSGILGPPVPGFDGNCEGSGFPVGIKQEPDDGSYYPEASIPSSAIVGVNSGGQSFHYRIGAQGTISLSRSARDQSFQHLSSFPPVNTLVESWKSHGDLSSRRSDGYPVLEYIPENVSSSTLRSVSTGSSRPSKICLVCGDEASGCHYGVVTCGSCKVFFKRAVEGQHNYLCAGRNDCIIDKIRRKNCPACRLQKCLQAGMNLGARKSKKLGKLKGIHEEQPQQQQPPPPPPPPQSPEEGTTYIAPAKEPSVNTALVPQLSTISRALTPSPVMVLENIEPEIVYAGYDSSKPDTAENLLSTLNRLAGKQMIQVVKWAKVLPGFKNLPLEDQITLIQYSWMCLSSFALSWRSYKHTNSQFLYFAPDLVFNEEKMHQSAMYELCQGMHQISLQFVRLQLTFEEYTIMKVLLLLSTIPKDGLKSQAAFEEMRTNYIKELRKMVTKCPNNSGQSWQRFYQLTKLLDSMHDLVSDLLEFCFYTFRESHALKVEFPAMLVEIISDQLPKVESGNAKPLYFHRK
Briefly: Competitive binding affinity to mineralocorticoid receptor (unknown origin) expressed in baculovirus-infected cell system after 1 hr by fluorescence polarization assay in presence of tetramethylrhodamine-labeled dexamethasone. The essentials:
as §1

As for `CC(C)(CC(O)(Cc1cc2ncncc2[nH]1)C(F)(F)F)c1ccc(F)cc1O` (racemic), the results for the IC50 (at Glucocorticoid receptor [1]; at Glucocorticoid receptor [5]; in assay [6]) were 5 nM, 9 nM and 1200 nM, respectively. Also, the Emax in assay [2] turned out to be 28%; in assay [3] it was 22%; in assay [4], 86%.
`CC(C)(CC(O)(Cc1cc2ncncc2[nH]1)C(F)(F)F)c1cc(Cl)cc2c1OCC2` (racemic): the IC50 at Glucocorticoid receptor [1] stood at 5 nM; at Glucocorticoid receptor [5], 13 nM; in assay [6], 340 nM. Further, the Emax in assay [2] stood at 35%; in assay [3], 12%; in assay [4] it was 87%.
Turning to `Cc1ccc(F)cc1C(C)(C)C[C@@](O)(Cc1cc2nnccc2[nH]1)C(F)(F)F`, the IC50 at Glucocorticoid receptor [1] is 5 nM; at Glucocorticoid receptor [5], 9 nM; in assay [6], 260 nM. Moreover, the results for the Emax in assay [2], in assay [3] and in assay [4] were 34%, 0% and 86%, respectively.
With `Cc1ccc(F)cc1C(C)(C)CC(O)(Cc1cc2nc(-c3ccccc3)ncc2[nH]1)C(F)(F)F` (racemic), the IC50 at Glucocorticoid receptor [1] was 5 nM; at Glucocorticoid receptor [5], 8 nM; in assay [6], 1900 nM. For the same compound, the Emax in assay [2] stood at 72%; in assay [3] it was 36%; in assay [4], 93%.
In the case of `Cc1ccc(F)cc1C(C)(C)CC(O)(Cc1cc2nnccc2[nH]1)C(F)(F)F` (racemic), the IC50 on Glucocorticoid receptor [1] was determined as 7 nM; at Glucocorticoid receptor [5], 16 nM; in assay [6] it was 615 nM. The Emax in assay [2] was 45%; in assay [3], 7%; in assay [4] it was 85%.
Consider `Cc1ccc(F)cc1C(C)(C)CC(O)(Cc1cc2nc(-c3cccnc3)ncc2[nH]1)C(F)(F)F` (racemic), for which the IC50 on Glucocorticoid receptor [1] was 5 nM; at Glucocorticoid receptor [5] it was 12 nM; in assay [6], greater than 2000 nM. Further, the Emax in assay [2] turned out to be 74%; in assay [3], 32%; in assay [4], 92%.
For `Cc1ccc(F)cc1C(C)(C)CC(O)(Cc1cc2nc(N3CCS(=O)(=O)CC3)ncc2[nH]1)C(F)(F)F` (racemic), the IC50 on Glucocorticoid receptor [1] was 8 nM; at Glucocorticoid receptor [5], 19 nM; in assay [6], greater than 2000 nM. Further, the Emax amounted to 80% in assay [2], 22% in assay [3] and 84% in assay [4].
As to `Cc1ccc(F)cc1C(C)(C)CC(O)(Cc1cc2cc(-c3ccccc3)nnc2[nH]1)C(F)(F)F` (racemic), the IC50 on Glucocorticoid receptor [1] was 13 nM; on Glucocorticoid receptor [5] it was 6 nM; in assay [6], greater than 2000 nM. Besides, the figures for the Emax in assay [2] and in assay [3] were 73% and 75%, respectively.
Regarding `Cc1ccc(F)cc1C(C)(C)C[C@@](O)(Cc1cc2ncncc2[nH]1)C(F)(F)F`, the figures for the IC50 (on Glucocorticoid receptor [1]; on Glucocorticoid receptor [5]; in assay [6]) were 4 nM, 13 nM and 475 nM, respectively. Also, the Emax in assay [2] was 32%; in assay [3], 0%; in assay [4], 72%.
Consider `Cc1ccc(F)cc1C(C)(C)CC(O)(Cc1cc2ncncc2[nH]1)C(F)(F)F` (racemic), for which the results for the IC50 (on Glucocorticoid receptor [1]; on Glucocorticoid receptor [5]; in assay [6]) were 8 nM, 19 nM and 855 nM, respectively. Moreover, the Emax worked out at 32% in assay [2], 0% in assay [3] and 74% in assay [4].
